Experiment [1] concerns CCRF-CEM. The experiment in a line: Cell cycle arrest in human CCRF-CEM assessed as accumulation at subG1 phase at 1 x GIC50 after 24 hrs by flow cytometry. In kind it is functional. The method in brief: (§1)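 Subconfluent CCRF-CEM (5 × 10⁵ cells/mL, RPMI 1640 + 10% FCS, 37 °C CO₂) exposed 24 h at 1× or 5× GIC₅₀, vehicle controls alongside. Cells fixed overnight in 70% ethanol at -20 °C, hypotonic citrate wash, RNase 50 μg/mL, propidium iodide stain, 488 nm flow cytometry. Sub-G1 = particles with PI content below G0/G1 cells. Reported as % of total cells.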
In general terms: In flow cytometry, cells or beads pass a laser one at a time.

Experiment [2] has as its system CCRF-CEM. The experiment in a line: Inhibition of DNA synthesis in human CCRF-CEM assessed as assessed as BrdU incorporation after 24 by flow cytometry. In kind it is functional. Background: Uptake of a labelled nucleoside into DNA is a usual measure of proliferation.
In experiment [3] the test system is CCRF-CEM. The experiment in a line: Inhibition of RNA synthesis in human CCRF-CEM assessed as assessed as BrdU incorporation at 1 x GIC50 after 24 by flow cytometry. More on the design: scale not given: the % may be the effect or the level left. In kind it is functional. The method in brief:
(§2)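 CCRF-CEM culture as for cell cycle (24 h, 1× or 5× GIC₅₀). Cells pulsed 30 min with 1 mM bromouridine before harvest. Fixed in 1% paraformaldehyde/0.05% NP-40. Stained with anti-BrdU antibody cross-reacting with BrU, then FITC secondary, PI and RNase A. BrU+ cells quantified by 488 nm flow cytometry.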

The subject of experiment [4] is DU-145. The experiment in a line: Cellular uptake ion human DU145 cells assessed as triphosphate level measured per million cells after 6 hrs.
A further experiment concerns PC-3. The experiment in a line: Cytotoxicity against human PC3 cells after 5 days by SRB assay. In kind it is functional. To be noted: PC-3, 120 h. The method in brief: (§3)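 Cells seeded in RPMI (colon, breast, lung lines), MEM (Du145) or F12K (PC3) with 10% FBS, 37 °C overnight. Day-zero plates fixed with cold 10% TCA. Compounds added as 5-fold serial dilutions for 5 days. Fixed, stained with 0.057% SRB in 1% acetic acid, dye solubilized in 10 mM Tris pH 10.5, A500 read. Growth % corrected for day-0 OD; GIC₅₀ from sigmoidal fit.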
On the technique in general: In SRB staining, fixed cells bind dye roughly in proportion to their protein.

The subject of another experiment is NCI-H23. The experiment in a line: Cytotoxicity against human NCI-H23 cells after 5 days by SRB assay. In kind it is functional. To be noted: NCI-H23, 120 h. An outline of the steps:
as §3

Experiment [5] concerns CCRF-CEM. The experiment in a line: Cell cycle arrest in human CCRF-CEM assessed as accumulation at G2/M phase at 1 x GIC50 after 24 hrs by flow cytometry. In kind it is functional. An outline of the steps: as §1
A short description of experiment [6]: Cytotoxicity against human HeLaS3 cells after 3 days by XTT assay. In kind it is functional, cell-based. To be noted: HeLa S3, 72 h.
Experiment [7] has as its system CCRF-CEM. The experiment in a line: Cell cycle arrest in human CCRF-CEM assessed as accumulation at G1 phase at 1 x GIC50 after 24 hrs by flow cytometry. In kind it is functional. The method in brief:
as §1

Experiment [8] relates to DU-145. The experiment in a line: Cellular uptake ion human DU145 cells measured per million cells after 24 hrs. In kind it is functional. An outline of the steps: (§4)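 Du145 cells incubated with 10 μM compound for 6 or 24 h, PBS-washed, trypsinized, pelleted, spun through Nyosil M25 oil. Extracts analysed by LC/MS/MS for parent nucleoside, monophosphate and triphosphate. Standards and QC samples prepared in untreated-cell extracts. Expressed as pmol per million cells.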

A further experiment relates to HCT-15. The experiment in a line: Cytotoxicity against human HCT15 cells after 5 days by SRB assay. In kind it is functional. To be noted: HCT-15, 120 h. The method in brief:
as §3

For another experiment, the system named is HCT-116. The experiment in a line: Cytostatic activity against human HCT116 cells after 5 days by SRB assay. In kind it is functional. Particulars: HCT-116, 120 h. The method in brief: as §3
The subject of experiment [9] is CCRF-CEM. The experiment in a line: Antimitotic activity in human CCRF-CEM cells assessed as decrease in mitotic histone H3 at 1 x GIC50. In kind it is functional. More on the design: scale not given: the % may be the effect or the level left. An outline of the steps:
(§5)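 CCRF-CEM cells seeded subconfluent at 5 × 10⁵ cells/mL in RPMI 1640 with 10% FCS, 10 mM glutamine, penicillin/streptomycin, 37 °C humidified CO₂. Exposed 24 h at 1× or 5× GIC₅₀; vehicle controls harvested at 24 h. Ethanol-fixed cells labelled with anti-phospho-histone H3 Ser10 and mitotic cells counted by flow cytometry as % of total population.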

Experiment [10] has as its system CCRF-CEM. The experiment in a line: Cell cycle arrest in human CCRF-CEM assessed as accumulation at S phase at 1 x GIC50 after 24 hrs by flow cytometry. In kind it is functional. The method in brief: as §1
In experiment [11] the test system is CCRF-CEM. The experiment in a line: Inhibition of DNA synthesis in human CCRF-CEM assessed as assessed as BrdU incorporation at 1 x GIC50 after 24 by flow cytometry. In kind it is functional. Set-up: scale not given: the % may be the effect or the level left. An outline of the steps: (§6)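 Culture as for cell cycle work (CCRF-CEM, 24 h, 1× or 5× GIC₅₀). Pulse with 10 μM BrdU for 30 min before harvest. Fixed in 70% ethanol, DNA denatured in 2 M HCl, neutralized with 0.1 M borax. Stained with anti-BrdU and FITC secondary, plus PI 0.1 mg/mL and RNase A. BrdU+ cells counted by flow cytometry.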

Experiment [12] concerns CCRF-CEM. The experiment in a line: Cytotoxicity against human CCRF-CEM cells after 3 days by XTT assay. In kind it is functional, cell-based. Particulars: 72 h. An outline of the steps:
(§7)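 Cell viability of CCRF-CEM, HL60 and HeLa cells measured by XTT assay after 72 h incubation with compounds. IC₅₀ taken as mean of 2–4 independent experiments.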

For experiment [13], the system named is CCRF-CEM. The experiment in a line: Cell cycle arrest in human CCRF-CEM assessed as accumulation at S phase at 5 x GIC50 after 24 hrs by flow cytometry. In kind it is functional. An outline of the steps: as §1
In experiment [14] the test system is CCRF-CEM. The experiment in a line: Cell cycle arrest in human CCRF-CEM assessed as accumulation at G1 phase at 5 x GIC50 after 24 hrs by flow cytometry. In kind it is functional. An outline of the steps: as §1
Experiment [15] concerns CCRF-CEM. The experiment in a line: Inhibition of DNA synthesis in human CCRF-CEM assessed as assessed as BrdU incorporation at 5 x GIC50 after 24 by flow cytometry. In kind it is functional. Set-up: scale not given: the % may be the effect or the level left. An outline of the steps:
as §6

The test system of a further experiment is A549. The experiment in a line: Cytostatic activity against human A549 cells after 5 days by SRB assay. In kind it is functional. Particulars: A549, 120 h. An outline of the steps:
as §3

Experiment [16] concerns CCRF-CEM. The experiment in a line: Cell cycle arrest in human CCRF-CEM assessed as accumulation at subG1 phase at 5 x GIC50 after 24 hrs by flow cytometry. In kind it is functional. The method in brief: as §1
Experiment [17] relates to CCRF-CEM. The experiment in a line: Antimitotic activity in human CCRF-CEM cells assessed as decrease in mitotic histone H3 at 5 x GIC50. In kind it is functional. Set-up: scale not given: the % may be the effect or the level left. The method in brief:
as §5

Experiment [18] has as its system DU-145. The experiment in a line: Cytostatic activity against human DU145 cells after 5 days by SRB assay. In kind it is functional. Particulars: DU-145, 120 h. The method in brief: as §3
The nature of experiment [19]: Cytostatic activity against human Hs578 cells after 5 days by SRB assay. In kind it is functional. Particulars: Hs578, 120 h. The method in brief: as §3
Experiment [20] deals with CCRF-CEM. The experiment in a line: Inhibition of RNA synthesis in human CCRF-CEM assessed as assessed as BrdU incorporation at 5 x GIC50 after 24 by flow cytometry. More on the design: scale not given: the % may be the effect or the level left. In kind it is functional. The method in brief: as §2
Experiment [21] relates to DU-145. The experiment in a line: Cellular uptake ion human DU145 cells measured per million cells after 6 hrs. In kind it is functional. The method in brief:
as §4

Experiment [22] relates to CCRF-CEM. The experiment in a line: Cell cycle arrest in human CCRF-CEM assessed as accumulation at G2/M phase at 5 x GIC50 after 24 hrs by flow cytometry. In kind it is functional. An outline of the steps:
as §1

Experiment [23] deals with DU-145. The experiment in a line: Cellular uptake ion human DU145 cells assessed as monophosphate level measured per million cells after 6 hrs. In kind it is functional. An outline of the steps: as §4
The subject of experiment [24] is DU-145. The experiment in a line: Cellular uptake ion human DU145 cells assessed as monophosphate level measured per million cells after 24 hrs. In kind it is functional. The method in brief: as §4
In the next experiment the test system is HL-60. The experiment in a line: Cytotoxicity against human HL60 cells after 3 days by XTT assay. To be noted: HL-60, 72 h. In kind it is functional, cell-based. The method in brief:
as §7

Experiment [25] deals with CCRF-CEM. The experiment in a line: Inhibition of RNA synthesis in human CCRF-CEM assessed as assessed as BrdU incorporation after 24 by flow cytometry. In kind it is functional.
For a further experiment, the system named is BT-549. The experiment in a line: Cytotoxicity against human BT549 cells after 5 days by SRB assay. In kind it is functional. Particulars: BT-549, 120 h. An outline of the steps:
as §3

The subject of experiment [26] is DU-145. The experiment in a line: Cellular uptake ion human DU145 cells assessed as triphosphate level measured per million cells after 24 hrs.

One may read the GI50 as the concentration giving 50% growth inhibition. The IC50 is the concentration that inhibits the measured activity by half. `OC[C@H]1O[C@@H](n2ccc3c(-c4ccco4)ncnc32)[C@H](O)[C@@H]1O`: the Activity came to 16.5% in the experiment with CCRF-CEM [1]; 28.7% in the experiment on CCRF-CEM [3]; 12.9% in the experiment with CCRF-CEM [5]; 44.9% with CCRF-CEM [7]; 207 pmol in the experiment on DU-145 [8]; 1.21% in the experiment with CCRF-CEM [9]. In addition, the Activity in the experiment with CCRF-CEM [10] came to 42.2%; in the experiment on CCRF-CEM [11] it was 54.3%; with CCRF-CEM [13], 44.6%; in the experiment with CCRF-CEM [14] it was 46.7%; in the experiment with CCRF-CEM [15] it was 31.3%; with CCRF-CEM [16], 60.2%. Besides, the Activity in the experiment with CCRF-CEM [17] worked out at 0.48%; in the experiment with CCRF-CEM [20], 4.7%; in the experiment on DU-145 [21], 950 pmol; in the experiment on CCRF-CEM [22] it was 6.8%; with DU-145 [23], 4124 pmol; with DU-145 [24], 6842 pmol. Besides, the figures for the “inhibition (INH)” value with CCRF-CEM [2] and in the experiment on CCRF-CEM [25] were 31.33% and 4.7%, respectively. Also, the “triphosphate (NTP) level” value with DU-145 [4] came to 88.4 pmol; in the experiment on DU-145 [26], 109 pmol. The GI50 stood at 0.014 µM with PC-3; 0.13 µM in the experiment with NCI-H23; 0.02 µM with HCT-15; 0.078 µM with HCT-116; 0.088 µM in the experiment on A549; 0.007 µM in the experiment on DU-145 [18]. The GI50 in experiment [19] stood at 0.049 µM; in the experiment on BT-549 it was 0.012 µM. Moreover, the IC50 was determined as 0.77 µM in [6], 0.31 µM with CCRF-CEM [12] and 0.81 µM in the experiment on HL-60.

`OC[C@H]1O[C@@H](n2cc(Cl)c3c(-c4ccco4)ncnc32)[C@H](O)[C@@H]1O`: the “triphosphate (NTP) level” value in the experiment with DU-145 [4] amounted to 19.2 pmol; in the experiment on DU-145 [26], 21.2 pmol. For the same molecule, the IC50 in experiment [6] is over 40 µM; in the experiment on CCRF-CEM [12], 3.8 µM; with HL-60, 21.6 µM. Also, the Activity amounted to 45 pmol in the experiment with DU-145 [8], 20.1 pmol in the experiment on DU-145 [21], 164 pmol in the experiment on DU-145 [23] and 332 pmol in the experiment on DU-145 [24]. Moreover, the GI50 (in the experiment with HCT-116; with A549; in the experiment with DU-145 [18]; in experiment [19]) was over 10 µM each time.

(Values after ChEMBL document CHEMBL1156780, “6-(Het)aryl-7-deazapurine ribonucleosides as novel potent cytostatic agents” (J Med Chem, 2010).)
